The list is not random: actives were taken first. Their share in the collection is about 2.1%.
TNF death inh = TNF-alpha cell death inhibition in Jurkat FADD-/- cells; hit rate 0.068% among 220,000; AID 463075; Jurkat FADD-/- TNF necroptosis rescue, ATP luminescence, 24 h; 0 = TNF only, 100 = no-TNF cells; activation (protection from cell death), % at 10 µM;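 active = activation, meaning protection from cell death, of at least 50% relative to plate controls; inactive = activation below 50%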;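 note: necroptosis triggered by 40 ng/mL TNF-alpha added together with compound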
L929 necroptosis = blocks zVAD induced death of L929 cells. L929 zVAD necroptosis rescue, ATP luminescence, 24 h; with zVAD 60 µM. viability rescue, % at 10 µM. hit rate 0.38% among 220,000;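 active = activation, scaled between plate controls, above about 75%, limit read from the data; inactive = activation under that limit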;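 note: 0% = zVAD with DMSO and 100% = DMSO alone without zVAD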
Runt-SMMHC FRET = inhibitors of human RUNX1 Runt domain binding to CBFb-SMMHC. AID 1434. Q01196+Q13951. hit rate 0.74% among 220,000. Cerulean-Runt/Venus-CBFb-SMMHC FRET ratio 530/480, 1 h. inhibition, % at 20 µM;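 active = mean inhibition across duplicate retests at 20 µM reaching about 50%, limit read from the data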;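 note: 0% = DMSO wells and 100% = wells with excess untagged CBFb-SMMHC; inhibitors lower the FRET ratio by blocking Runt binding to CBFb-SMMHC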
Runt-CBFb FRET = blocks binding of human RUNX1 Runt domain to CBFb | Cerulean-Runt/Venus-CBFb FRET ratio 530/480, 1 h | AID 1496 | hit rate 0.46% among 220,000 | inhibition, % at 20 µM | Q01196+Q13951;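 active = inhibition over about 50% at 20 µM in the single-dose screen, limit read from the data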;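 note: 0% = DMSO wells and 100% = excess unlabeled CBFb competitor control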
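Assay system: Cerulean-tagged RUNX1 Runt domain (FRET donor) fusion protein / Amount: 100 nM each of Venus-CBFb and Cerulean-Runt domain / Medium: Tris buffer pH 7.5 with salts and BSA / Also added: Venus-CBFb 100 nM / Schedule: 1 h complex formation plus 1 h compound treatment, room temperature / Signal: FRET fluorescence / Read-out: loss of energy transfer signal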
RanGTP-Imp inh = disruptors of Ran-importin-beta complex formation – biochemical, FRET, CFP-Ran, YFP-importin-beta, homogeneous, primary screen | cell-free CFP-Ran/YFP-importin-beta FRET ratio | inhibition, % (concentration not given with the values) | hit rate 1.1% among 300,000 | AID 2216;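 active = more than half of the replicate wells show a fall in the fluorescence ratio signal beyond about 16%, limit read from the data, passing the limit was not always enough; inconclusive = exactly half of the replicate wells pass the set limit; inactive = fewer than half of replicates pass the limit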;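 note: 0% = DMSO wells and 100% = Ran loaded with GDP instead of GTP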
Hck Nef HTS = human Hck-Nef kinase inhibition. P08631. Recombinant Hck-YEEI plus Nef, Z-Lyte FRET kinase assay. inhibition, % at 20 µM. hit rate 0.68% among 220,000. AID 463187;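 active = Hck-Nef kinase inhibition above about 50%, limit read from the data; inactive = inhibition below that limit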;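 note: 0% = DMSO with Hck plus Nef and 100% = Hck alone without Nef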
Target sequence (P08631 whole entry, looked up): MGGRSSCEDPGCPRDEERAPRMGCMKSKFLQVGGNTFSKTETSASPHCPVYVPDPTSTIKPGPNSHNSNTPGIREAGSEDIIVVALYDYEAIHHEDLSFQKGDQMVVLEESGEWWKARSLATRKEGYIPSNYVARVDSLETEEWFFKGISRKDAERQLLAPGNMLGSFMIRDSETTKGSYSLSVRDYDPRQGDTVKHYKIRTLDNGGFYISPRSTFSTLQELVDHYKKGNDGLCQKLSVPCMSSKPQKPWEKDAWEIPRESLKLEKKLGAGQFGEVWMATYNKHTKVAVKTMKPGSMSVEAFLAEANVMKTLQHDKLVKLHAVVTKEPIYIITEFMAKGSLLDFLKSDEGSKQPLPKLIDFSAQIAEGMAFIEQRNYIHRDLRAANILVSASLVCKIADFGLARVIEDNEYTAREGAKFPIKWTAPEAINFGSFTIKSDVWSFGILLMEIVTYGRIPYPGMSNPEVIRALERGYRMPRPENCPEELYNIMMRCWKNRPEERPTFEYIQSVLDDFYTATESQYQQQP
Hck-Nef confirm = confirmation of Hck-Nef kinase inhibitors; hit rate 28% among 1,300; shares compounds with Hck Nef HTS; Recombinant Hck-YEEI:Nef, Z-Lyte FRET kinase assay; calls only at 10 µM;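 active = average inhibition of at least 50%, with Z-scores no higher than 3 in both the phospho-tyrosine peptide and fluorescence counterscreens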
* marks the source's active call; other numbers are inactive results; i = inactive; ? = inconclusive; nt = not tested or not shown; + = active, no number.

SMILES	TNF death inh	L929 necroptosis	Runt-SMMHC FRET	Runt-CBFb FRET	RanGTP-Imp inh	Hck Nef HTS	Hck-Nef confirm
CC1=C(C#N)c2nc(N)c(C#N)c(C)c2/C1=C\c1ccc(-c2ccccc2C(=O)O)o1	-3	4	-8	-1	-6	61*	i
C=CCOc1ccc(Br)cc1/C=C1/SC(=Nc2ccc(C(=O)O)cc2)NC1=O	1	30	-7	-10	nt	59*	+
CC(C)(C)NC(=O)C(c1ccncc1)N(Cc1ccc(F)cc1)C(=O)c1ccc(-c2ccccc2)[nH]1 (stereo unspecified)	1	0	4	-1	-1	27	nt
O=C(C1CCCCC1)N1CCN(C(=O)C2CCCCC2)CC1	-3	0	0	-2	-8	0	nt
Cc1cc(C)c2c(c1)/C(=N\N=c1\sc3ccccc3n1C)C(=O)N2	-8	1	-14	-11	3	51*	i
CN(C)c1ccc(/C=N/NC(=O)CN2CCN(c3ccc(F)cc3)CC2)cc1	1	1	-7	1	3	2	nt
CCOC(=O)c1c(C)[nH]c(C(=O)OCC(=O)N2CCc3ccccc32)c1C	1	1	3	-7	-2	92*	i
CN1CCN(c2ccc(C(=O)NC3CCCCC3)cc2[N+](=O)[O-])CC1	2	28	0	-3	7	22	nt
CN(Cc1ccccc1)C(=O)c1[nH]cnc1C(=O)NCC(=O)OCc1ccccc1	nt	nt	nt	nt	-1	nt	nt
Cc1ccc(CN2CCN(Cc3cnc(N4CCOCC4)s3)CC2CCO)o1 (stereo unspecified)	2	1	-3	1	?	61*	i
Cc1c2c(=O)n(-c3nc4ccccc4s3)nc-2cc(O)n1Cc1ccccc1	-1	1	-36	-4	nt	84*	i
Cc1ccc(O)c(NC(=S)NC(=O)/C=C/c2ccco2)c1	-9	2	-18	-2	?	75*	+
O=C(NNC1=C(C(=O)C(F)(F)F)CCC1)c1cccc(Cl)c1	1	2	0	2	-1	-1	nt
Cc1ccc(Nc2nnc(-c3ccc(N4CCOCC4)c([N+](=O)[O-])c3)c3ccccc23)cc1	0	73	-1	-1	-4	1	nt
COc1ccccc1C(=O)Oc1cc(N)n(S(=O)(=O)c2ccc(C)cc2)n1	1	2	-8	-1	1	94*	+
O=C(NCCN1CCOCC1)C1CC(=O)N(c2ccc(F)cc2)C1 (stereo unspecified)	nt	nt	nt	nt	6	nt	nt
COc1ccc2c(c1)C(c1ccc(C)o1)=NNC(c1ccccc1)=N2	1	11	-2	4	5	13	nt
Cc1ccc(NC(=O)CSc2nc3ccccc3c3nc(CCn4cncc4C)nn23)c(C)c1	-1	0	-3	-2	?	72*	i
O=C(CCC(=O)Nc1ccccc1)NNC(=O)C(c1ccccc1)c1ccccc1	1	2	4	1	2	1	nt
O=C(O)c1ccc2c(c1)C(=O)/C(=C\c1ccco1)C2=O	0	-1	24	32	-5	61*	+
CCn1nc(C)c(NC(=O)/C=C/c2ccc(OC)c(COc3ccc(Cl)cc3Br)c2)c1C	-2	1	-10	-4	0	99*	i
O=C(CNc1ccccc1)NN=C1CCCC1	1	2	2	1	4	28	nt
O=C(Nc1ccccn1)C1COc2ccccc2O1 (stereo unspecified)	30	1	-4	0	1	5	nt
COc1ccccc1NC(=O)Nc1nc(CC(=O)N2CCN(c3ccccc3OC)CC2)cs1	nt	nt	nt	nt	-5	nt	nt
Cc1ccc(NC(=O)CN2C(=O)S/C(=C\c3cccn3-c3cccc(C(=O)O)c3)C2=O)c(C)c1	-1	0	-15	-6	8	78*	+
SMILES	TNF death inh	L929 necroptosis	Runt-SMMHC FRET	Runt-CBFb FRET	RanGTP-Imp inh	Hck Nef HTS	Hck-Nef confirm
Cc1cccn2c(=O)c(/C=N/O)c(Nc3ccccc3F)nc12	1	2	-8	-2	0	70*	i
COc1ccc(-c2cc(=O)c(C(=O)c3ccc(C)cc3)n[nH]2)cc1	-1	5	-1	0	-1	-5	nt
CN1Cc2sc(N)c(C#N)c2CC1(C)C	-3	0	82*	89*	117*	7	nt
Cc1ccc(N/N=C/c2c(C)c(C#N)c(=O)n(C)c2O)cc1C	-2	-1	-8	-1	-4	77*	i
CCCCNC(=O)c1cc2c(=O)n3cccc(C)c3nc2n(Cc2ccncc2)c1=N	-2	-1	70*	20	188*	67*	i
Cc1ccc(NC(=O)COc2ccc(/C=C3/SC(=Nc4ccccc4)N(Cc4cccnc4)C3=O)cc2)cc1	0	0	-26	-9	0	90*	+
O=c1cc(C(F)(F)F)[nH]c2ccccc12	0	0	4	0	-3	50*	i
COc1ccc(-c2csc(NC(=O)C3CC(=O)N(Cc4ccccc4)C3)n2)cc1OC (stereo unspecified)	nt	nt	nt	nt	-3	nt	nt
CN(C)/C=C1/C=C(C=O)OC1=O	0	1	10	2	5	-5	nt
COc1ccc(N2CCN(C(=O)Nc3ccccc3C)CC2)cc1	0	0	4	-2	5	-21	nt
COc1cc2c(cc1OC)CN(c1nc(-c3cccnc3)nc3ccccc13)CC2	-4	2	-9	-9	-3	68*	+
COc1ccc2[nH]c3c4c(ccc3c2c1)C(=O)C=CC4=O	-29	29	24	55*	nt	6	nt
O=C(Cn1cnc2ccccc2c1=O)Nc1nc2ccccc2s1	2	0	2	1	-2	23	nt
Cc1ccc(-c2nc(CN(C)Cc3cccc4cnccc34)c(C)o2)s1	-2	-1	-2	3	0	9	nt
N#CC12COC3(CCCCC3C1(C#N)C#N)OC2=N (stereo unspecified)	-21	0	18	1	33*	13	nt
Cc1ccc(Cn2ccc(O)c(Cc3ccccc3)c2=O)cc1	2	1	-1	-1	2	9	nt
CC(=O)OCC1=C(C(=O)O)N2C(=O)C(NC(=O)C(C)Cn3nc(C)c(Cl)c3C)C2SC1 (stereo unspecified)	-1	0	0	2	0	70*	i
Cc1ccc(-c2nnc(SCC(=O)Nc3sc(C)c(C)c3C#N)n2C)cc1	-3	0	1	-2	0	50*	i
COc1ccc(CCNC(=O)c2cc(-c3ccncc3)nc3c(Cl)cccc23)cc1OC	1	2	4	-8	4	0	nt
COc1ccc(NCc2ccc([N+](=O)[O-])s2)c(OC)c1	-11	-1	5	3	nt	7	nt
O=c1c2ccccc2c(-c2ccccc2)nn1Cc1c(Cl)cccc1Cl	-2	1	-3	-2	0	2	nt

High-throughput results (PubChem)
